Assay results from ChEMBL document CHEMBL4028897 (J Med Chem, 2017).
Calls of active or inactive are those of the source. The rule behind the calls is not given here.

Experiments:
D(3) dopamine receptor [1] = molecular target: T1, D(3) dopamine receptor (Homo sapiens, UniProt P35462); assay: Displacement of [125I]ABN from human dopamine D3 receptor expressed in HEK293 cell membranes after 60 mins by scintillation counting method
Homo sapiens = species on record: Homo sapiens; assay: Selectivity ratio of Ki for human dopamine D2 long receptor to Ki for human dopamine D3 receptor
Summary of the method: (§1)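 Nonspecific binding defined with 20 μM (+)-butaclamol. Inhibitor spanned 5 log units, two concentrations per decade, in triplicate. Stopped with ice-cold Tris/NaCl wash and glass-fiber filtration.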

D(2) dopamine receptor = D(2) dopamine receptor (Homo sapiens, UniProt P14416); assay: Displacement of [125I]ABN from human dopamine D2 long receptor expressed in HEK293 cell membranes after 60 mins by scintillation counting method; summary of the method: as §1
Sequence of D(2) dopamine receptor (P14416 whole entry): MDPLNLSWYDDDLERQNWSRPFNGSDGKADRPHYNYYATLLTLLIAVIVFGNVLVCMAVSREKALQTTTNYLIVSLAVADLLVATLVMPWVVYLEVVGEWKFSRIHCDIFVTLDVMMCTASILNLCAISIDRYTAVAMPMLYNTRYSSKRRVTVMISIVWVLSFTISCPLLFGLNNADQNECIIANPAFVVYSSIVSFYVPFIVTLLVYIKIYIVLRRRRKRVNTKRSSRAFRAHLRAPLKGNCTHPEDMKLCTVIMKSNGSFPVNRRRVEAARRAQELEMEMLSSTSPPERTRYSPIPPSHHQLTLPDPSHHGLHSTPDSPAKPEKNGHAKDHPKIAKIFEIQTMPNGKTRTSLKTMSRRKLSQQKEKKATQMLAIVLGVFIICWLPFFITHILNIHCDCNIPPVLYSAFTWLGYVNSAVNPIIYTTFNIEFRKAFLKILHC

[2] = molecular target: 5-hydroxytryptamine receptor 2A (Homo sapiens) (UniProt P28223); assay: Binding affinity to 5-HT2A receptor (unknown origin)
Sequence of 5-hydroxytryptamine receptor 2A (Homo sapiens) (P28223 whole entry): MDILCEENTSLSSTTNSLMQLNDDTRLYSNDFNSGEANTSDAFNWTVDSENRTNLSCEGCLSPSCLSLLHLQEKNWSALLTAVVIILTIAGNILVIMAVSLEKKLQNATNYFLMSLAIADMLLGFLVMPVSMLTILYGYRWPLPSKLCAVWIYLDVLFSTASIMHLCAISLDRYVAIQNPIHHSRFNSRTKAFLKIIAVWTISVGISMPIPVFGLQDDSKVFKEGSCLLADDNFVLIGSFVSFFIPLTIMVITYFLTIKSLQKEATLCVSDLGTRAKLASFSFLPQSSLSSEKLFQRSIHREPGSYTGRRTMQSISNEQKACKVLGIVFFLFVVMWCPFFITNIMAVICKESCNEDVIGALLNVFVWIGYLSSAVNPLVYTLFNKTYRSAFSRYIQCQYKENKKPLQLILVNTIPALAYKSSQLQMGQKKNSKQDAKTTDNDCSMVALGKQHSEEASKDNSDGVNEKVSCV

[3] = molecular target: T2, 5-hydroxytryptamine receptor 1A (Homo sapiens, UniProt P08908); assay: Displacement of [3H]8-OH-DPAT from human 5-HT1A receptor expressed in CHO-K1 cell membranes after 60 mins by scintillation counting method
T2 sequence (P08908 whole entry): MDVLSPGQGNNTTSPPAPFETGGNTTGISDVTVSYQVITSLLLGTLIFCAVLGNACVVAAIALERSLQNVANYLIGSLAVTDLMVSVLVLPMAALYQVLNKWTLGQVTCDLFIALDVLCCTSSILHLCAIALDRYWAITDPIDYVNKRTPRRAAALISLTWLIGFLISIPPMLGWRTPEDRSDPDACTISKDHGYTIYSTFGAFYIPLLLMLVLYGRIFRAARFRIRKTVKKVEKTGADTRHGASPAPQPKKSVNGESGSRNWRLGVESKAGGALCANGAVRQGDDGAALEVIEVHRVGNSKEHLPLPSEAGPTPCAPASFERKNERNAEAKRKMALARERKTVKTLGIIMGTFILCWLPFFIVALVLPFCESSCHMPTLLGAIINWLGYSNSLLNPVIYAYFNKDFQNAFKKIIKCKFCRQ
Summary of the method: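 CHO-K1 membranes expressing human 5-HT1AR in 50 mM Tris-HCl, 10 mM MgSO4, 0.5 mM EDTA, 0.1% ascorbic acid, pH 7.4. […] Nonspecific binding with 10 μM metergoline. Competitor over 5 log units, two per decade, in triplicate. Ice-cold 10 mM Tris-HCl (pH 7.4) wash, glass-fiber filtration.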

D(3) dopamine receptor [4] = molecular target: T1, D(3) dopamine receptor; assay: Agonist activity at human dopamine D3 receptor expressed in human U2OS cells assessed as inhibition of forskolin-dependent stimulation of adenylyl cyclase at 10 times Ki; assay type: functional, cell-based
D(3) dopamine receptor [5] = molecular target: T1, D(3) dopamine receptor; assay: Agonist activity at human ProLink-tagged dopamine D3 receptor expressed in human U2OS cells assessed as induction of EA-tagged beta-arrestin binding at 10 times Ki after 90 mins by chemoluminescence assay; assay type: cell-based
[6] = molecular target: T3, 5-hydroxytryptamine receptor 2C (Homo sapiens) (UniProt P28335); assay: Binding affinity to 5-HT2C receptor (unknown origin)
T3 sequence (whole entry): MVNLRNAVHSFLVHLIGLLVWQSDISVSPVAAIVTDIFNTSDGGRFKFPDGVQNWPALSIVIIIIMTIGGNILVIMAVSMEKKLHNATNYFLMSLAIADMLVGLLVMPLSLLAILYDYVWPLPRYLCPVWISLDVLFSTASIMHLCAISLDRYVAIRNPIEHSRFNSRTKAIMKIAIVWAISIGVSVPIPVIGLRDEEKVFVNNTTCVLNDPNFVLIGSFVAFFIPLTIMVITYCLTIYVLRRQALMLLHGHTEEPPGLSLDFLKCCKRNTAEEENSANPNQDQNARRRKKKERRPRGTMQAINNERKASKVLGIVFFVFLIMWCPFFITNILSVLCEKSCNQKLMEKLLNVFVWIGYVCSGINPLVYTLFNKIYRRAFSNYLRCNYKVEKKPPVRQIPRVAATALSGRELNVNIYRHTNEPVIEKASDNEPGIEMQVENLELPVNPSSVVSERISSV

D(3) dopamine receptor [7] = molecular target: T1, D(3) dopamine receptor; assay: Partial agonist activity at human dopamine D3 receptor expressed in human U2OS cells assessed as inhibition of forskolin-dependent stimulation of adenylyl cyclase at 10 times Ki; assay type: functional, cell-based

T1 sequence (P35462 whole entry): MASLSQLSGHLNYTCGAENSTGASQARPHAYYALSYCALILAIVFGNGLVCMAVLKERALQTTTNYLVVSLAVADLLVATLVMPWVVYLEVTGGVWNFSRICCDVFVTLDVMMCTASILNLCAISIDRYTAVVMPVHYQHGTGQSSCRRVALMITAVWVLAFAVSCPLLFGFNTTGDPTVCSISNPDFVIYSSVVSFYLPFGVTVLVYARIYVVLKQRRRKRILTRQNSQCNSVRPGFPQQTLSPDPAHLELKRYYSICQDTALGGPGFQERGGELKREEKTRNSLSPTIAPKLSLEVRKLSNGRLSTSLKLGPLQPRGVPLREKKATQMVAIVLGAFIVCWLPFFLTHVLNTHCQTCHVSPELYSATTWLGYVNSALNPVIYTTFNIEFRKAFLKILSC

| Ki (D(3) dopamine receptor [1]) | Ratio Ki (Homo sapiens) | Ki (D(2) dopamine receptor) | Activity [2] | Ki [3] | Activity (D(3) dopamine receptor [4]) | Activity (D(3) dopamine receptor [5]) | Activity [6] | Activity (D(3) dopamine receptor [7]) | Structure (SMILES) |
| --- | --- | --- | --- | --- | --- | --- | --- | --- | --- |
| 871 nM | 96.1 | 83700 nM | – | – | – | – | – | – | Cn1c(SCCCN2CCC3(CC2)CCN(c2ccccn2)CC3)nnc1-c1ccccc1 |
| 97.7 nM | 1070 | 105000 nM | – | – | – | – | – | – | COc1ccc(N2CCC3(CCN(CCCSc4nnc(-c5ccccc5)n4C)CC3)CC2)cc1 |
| 438 nM | 130 | 57100 nM | – | – | – | – | – | – | Cn1c(SCCCN2CCC3(CC2)CCN(c2cccc(C#N)c2)CC3)nnc1-c1ccccc1 |
| 25.6 nM | 383 | 9790 nM | Active | 587 nM | inactive | inactive | Active | – | Cn1c(SCCCN2CCC3(CC2)CCN(c2ccc(F)cc2)CC3)nnc1-c1ccccc1 |
| 12 nM | – | 10900 nM | Active | 931 nM | – | – | Active | Active | COc1ccccc1N1CCC2(CCN(CCCSc3nnc(-c4ccccc4)n3C)CC2)CC1 |
| 82.4 nM | 91 | 7500 nM | – | – | – | – | – | – | Cn1c(SCCCN2CCC3(CC2)CCN(c2cccc(Cl)c2Cl)CC3)nnc1-c1ccccc1 |
| 19.6 nM | – | 6170 nM | Active | 724 nM | inactive | inactive | Active | – | COc1ccccc1N1CCC2(CCN(CCCSc3nnc(-c4ccccc4)n3C)CC2)C1 |

More lines, now with the values behind:

| Structure (SMILES) | Ki (D(3) dopamine receptor [1]) | Ratio Ki (Homo sapiens) | Ki (D(2) dopamine receptor) | Activity [2] | Ki [3] | Activity (D(3) dopamine receptor [4]) | Activity (D(3) dopamine receptor [5]) | Activity [6] | Activity (D(3) dopamine receptor [7]) |
| --- | --- | --- | --- | --- | --- | --- | --- | --- | --- |
| COc1ccccc1N1CCC12CN(CCCSc1nnc(-c3ccccc3)n1C)C2 | 4790 nM | 24 | 115000 nM | – | – | – | – | – | – |
| COc1ccccc1N1CCC2(CCN(CCCSc3nnc(-c4ccccc4)n3C)C2)C1 (racemic) | 24.2 nM | 264 | 6370 nM | – | – | inactive | inactive | – | – |
| COc1ccccc1N1CCN(CCCSc2nnc(-c3ccccc3)n2C)CC1 | 6.5 nM | – | 260 nM | – | 0.22 nM | – | – | – | – |
| Cn1c(SCCCN2CC3(CCN3c3ccc(F)cc3)C2)nnc1-c1ccccc1 | 18200 nM | > 6 | > 110000 nM | – | – | – | – | – | – |
| COc1ccccc1N1CCC12CCN(CCCSc1nnc(-c3ccccc3)n1C)CC2 | 169 nM | 173 | 29300 nM | – | – | – | – | – | – |
| COc1ccccc1N1CCC2(CN(CCCSc3nnc(-c4ccccc4)n3C)C2)C1 | 192 nM | 313 | 60200 nM | – | – | – | – | – | – |
| COc1ccccc1N1CC2(CN(CCCSc3nnc(-c4ccccc4)n3C)C2)C1 | 833 nM | 25.5 | 21200 nM | – | – | – | – | – | – |
| COc1ccccc1N1CC2(CCN(CCCSc3nnc(-c4ccccc4)n3C)CC2)C1 | 235 nM | 160 | 37600 nM | – | – | – | – | – | – |
